Test results as given in PMC8861878 (The Journal of pharmacy and pharmacology, 2020).
Where “and” joins values, the source holds several entries; their conditions need not be identical. Equal values may be shown once.

How the values were obtained:
UGT1A1 [1] = target: T1, UGT1A1 (Homo sapiens, UniProt P22309); experiment: Glucuronidation of isobavachin by recombinant UGT1A1, enzyme kinetics; type: in vitro ADME; settings: formation of G1, substrate inhibition model
T1 sequence (P22309 26-533): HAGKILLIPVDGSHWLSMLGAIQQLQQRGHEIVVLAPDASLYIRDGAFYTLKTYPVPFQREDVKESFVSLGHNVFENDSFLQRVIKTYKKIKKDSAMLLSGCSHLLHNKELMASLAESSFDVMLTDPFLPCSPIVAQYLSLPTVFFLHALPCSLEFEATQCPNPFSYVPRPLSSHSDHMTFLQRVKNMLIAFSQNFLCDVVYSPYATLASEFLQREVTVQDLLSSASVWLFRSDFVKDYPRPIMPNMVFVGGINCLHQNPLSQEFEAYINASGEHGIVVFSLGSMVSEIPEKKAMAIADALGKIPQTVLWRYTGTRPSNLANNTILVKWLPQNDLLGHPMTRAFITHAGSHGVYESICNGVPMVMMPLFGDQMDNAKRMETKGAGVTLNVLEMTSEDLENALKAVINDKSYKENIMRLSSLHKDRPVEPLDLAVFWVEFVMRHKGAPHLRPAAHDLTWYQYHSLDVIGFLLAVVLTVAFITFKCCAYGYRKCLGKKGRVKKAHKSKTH

[2] = Mono-oxidation of isobavachin by pooled HLM, enzyme kinetics; type: in vitro ADME, human
[3] = Glucuronidation of isobavachin by pooled HLM, enzyme kinetics; type: in vitro ADME, human
CYP1A2 = target: T2, CYP1A2 (Homo sapiens, UniProt P05177); experiment: Inhibition of CYP1A2; type: in vitro ADME; settings: isobavachin 1, 10, 100 μM; substrate phenacetin (100 μM)
T2 sequence (P05177 1-516): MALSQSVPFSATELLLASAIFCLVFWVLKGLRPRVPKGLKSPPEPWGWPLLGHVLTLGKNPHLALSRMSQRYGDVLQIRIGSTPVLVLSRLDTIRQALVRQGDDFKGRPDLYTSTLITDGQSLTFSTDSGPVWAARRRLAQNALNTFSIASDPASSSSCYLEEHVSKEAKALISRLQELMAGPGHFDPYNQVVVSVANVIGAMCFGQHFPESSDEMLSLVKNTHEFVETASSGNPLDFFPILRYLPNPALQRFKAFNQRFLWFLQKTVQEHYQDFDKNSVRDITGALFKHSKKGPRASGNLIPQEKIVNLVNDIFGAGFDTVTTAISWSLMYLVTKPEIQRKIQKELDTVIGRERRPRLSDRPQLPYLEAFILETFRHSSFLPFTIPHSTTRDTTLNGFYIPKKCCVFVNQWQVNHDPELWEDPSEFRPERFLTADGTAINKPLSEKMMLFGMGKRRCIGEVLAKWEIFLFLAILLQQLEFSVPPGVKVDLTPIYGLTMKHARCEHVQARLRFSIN
Method in brief: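 Recombinant human CYPs (CYP1A2 and 3A4 at 0.05 mg/ml; CYP2C8 and 2E1 at 0.1 mg/ml) with probe substrate in Tris-HCl 50 mM pH 7.4, MgCl2 5 mM and NADPH 1 mM at 37 °C for 60 min. Run without (control) or with test compound at 1, 10 or 100 μM. Acetonitrile stop; metabolite by UHPLC-TQD-MS; activity versus control, triplicate.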

UGT1A1 [4] = target: T1, UGT1A1; experiment: Inhibition of UGT1A1; type: in vitro ADME
[5] = intragastric administration of Psoraleae Fructus extracts (1.2 g/kg); cited from earlier work
CYP2B6 = target: T3, CYP2B6 (Homo sapiens, UniProt P20813); experiment: Inhibition of CYP2B6; type: in vitro ADME
T3 sequence (P20813 1-491): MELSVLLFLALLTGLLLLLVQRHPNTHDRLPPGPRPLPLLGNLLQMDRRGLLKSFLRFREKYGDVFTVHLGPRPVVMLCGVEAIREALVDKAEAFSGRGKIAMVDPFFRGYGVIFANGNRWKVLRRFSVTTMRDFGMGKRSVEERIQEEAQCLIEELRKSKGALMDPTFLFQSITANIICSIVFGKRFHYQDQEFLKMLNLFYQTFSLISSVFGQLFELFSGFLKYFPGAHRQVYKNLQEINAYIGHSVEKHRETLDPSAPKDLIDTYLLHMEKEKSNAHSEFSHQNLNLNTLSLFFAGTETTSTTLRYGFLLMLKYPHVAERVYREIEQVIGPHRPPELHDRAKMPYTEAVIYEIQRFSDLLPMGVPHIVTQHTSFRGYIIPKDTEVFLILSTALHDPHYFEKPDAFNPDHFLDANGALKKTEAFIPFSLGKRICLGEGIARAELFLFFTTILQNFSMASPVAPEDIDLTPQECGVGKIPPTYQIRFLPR

expressed UGT enzymes = experiment: Reaction phenotyping with expressed UGT enzymes; type: in vitro ADME, human; settings: isobavachin at 10 μM (Figure S4B)
UGT1A7 = target: T4, UGT1A7 (Homo sapiens, UniProt Q9HAW7); experiment: Glucuronidation of isobavachin by recombinant UGT1A7, enzyme kinetics; type: in vitro ADME; settings: formation of G1, substrate inhibition model
T4 sequence (Q9HAW7 26-530): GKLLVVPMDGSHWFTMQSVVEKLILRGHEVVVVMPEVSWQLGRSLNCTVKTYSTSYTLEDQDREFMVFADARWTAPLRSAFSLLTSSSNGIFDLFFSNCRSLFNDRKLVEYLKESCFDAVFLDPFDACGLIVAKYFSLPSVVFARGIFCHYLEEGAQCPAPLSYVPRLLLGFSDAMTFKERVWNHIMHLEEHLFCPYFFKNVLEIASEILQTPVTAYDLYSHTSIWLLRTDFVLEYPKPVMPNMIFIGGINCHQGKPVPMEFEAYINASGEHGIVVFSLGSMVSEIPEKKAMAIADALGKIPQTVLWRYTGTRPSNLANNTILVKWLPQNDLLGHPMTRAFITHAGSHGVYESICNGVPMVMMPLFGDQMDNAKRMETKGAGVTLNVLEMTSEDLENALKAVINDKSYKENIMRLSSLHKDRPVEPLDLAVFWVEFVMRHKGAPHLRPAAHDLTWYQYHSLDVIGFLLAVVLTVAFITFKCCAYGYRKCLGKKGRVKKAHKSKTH

[6] = Mono-oxidation of isobavachin by MLM, enzyme kinetics; type: in vitro ADME, mice
[7] = based on the smallest AIC and SC values

CC(C)=CCc1c(O)ccc2c1O[C@H](c1ccc(O)cc1)CC2=O [isobavachin]
Ki (UGT1A1 [1]; substrate inhibition constant): 40820 ± 9700 nM | Vmax (UGT1A1 [1]): 7735.0 ± 1186.0 pmol/min per mg | CLint (CLmax) ([2]; formation of M1, substrate inhibition model): 59.81 μl/min per mg and 59.81 ± 21.18 μl/min per mg | CLint (CLmax) ([2]; formation of M2, Michaelis–Menten model): 5.53 ± 0.93 μl/min per mg | CLint (CLmax) ([3]; formation of G1, Hill equation (CLmax)): 148.79 ± 9.36 μl/min per mg | CLint (CLmax) ([3]; formation of G2, substrate inhibition model): 21.82 ± 4.35 μl/min per mg | inhibitory effects (CYP1A2): negligible or weak | IC50 (UGT1A1 [4]): 1530 ± 390 nM | residual activities (UGT1A1 [4]; 10 μM isobavachin): 4.58 % of the negative control | Ki (UGT1A1 [4]; Ki, substrate estradiol, competitive model (selected, smallest AIC and SC)): 3050 ± 410 nM | Inhibition type (UGT1A1 [4]; [7]): competitive inhibition | α (UGT1A1 [4]; substrate estradiol, mixed-type model): 8.01 ± 2.56 | exposure [5]: about 13.2 nM | IC50 (CYP2B6): 5000 ± 480 nM | residual activities (CYP2B6; 10 μM isobavachin): 30.86 % of the negative control | Ki (CYP2B6; substrate bupropion, competitive model (not selected)): 350 ± 110 nM | Ki (CYP2B6; substrate bupropion, mixed-type model (not selected)): 1460 ± 620 nM | Ki (CYP2B6; substrate bupropion, non-competitive model (selected, smallest AIC and SC)): 1930 ± 180 nM | Inhibition type (CYP2B6; [7]): non-competitive inhibition mode | α (CYP2B6; substrate bupropion, mixed-type model): 1.49 ± 0.92 | UGT enzymes involved in glucuronidation (expressed UGT enzymes): UGT1A1, 1A6, 1A7, 1A8, 1A9 and 2B4 have an important role in glucuronidation reaction | Ki (UGT1A7; substrate inhibition constant): 27540 ± 5390 nM | CLint (CLmax) (UGT1A7): 109.18 ± 24.17 μl/min per mg | Vmax (UGT1A7): 3593.00 ± 487.20 pmol/min per mg | CLint (CLmax) ([6]; formation of M1, Michaelis–Menten model): 35.46 μl/min per mg and 35.46 ± 5.98 μl/min per mg | CLint (CLmax) ([6]; formation of M2, substrate inhibition model): 64.32 μl/min per mg and 64.32 ± 17.18 μl/min per mg | CLint (CLmax) ([6]; formation of M3, substrate inhibition model): 47.43 μl/min per mg and 47.43 ± 7.99 μl/min per mg
